Data: ChEMBL document CHEMBL4699485, “Discovery and Development of SPR519 as a Potent, Selective, and Orally Bioavailable Inhibitor of PI3Kα and mTOR Kinases for the Treatment of Solid Tumors” (J Med Chem, 2020)

Key:
PC-3 = assay: Antiproliferative activity against human PC-3 cells after 48 hrs by MTT assay; assay type: functional, cell-based; settings: PC-3, 48 h
How it was run: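 PC3 cells grown in RPMI 1640 with 10% FBS and 1% penicillin/streptomycin at 37 °C, 5% CO2, seeded at 10000 cells/well. Treated 48 h across 20 µM–0.001 µM. MTT (5 mg/mL in PBS) added for 4 h, then DMSO solubilization and absorbance at 550 nm. Four-parameter nonlinear fit of % inhibition.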

[1] = biological target: Inhibitor of nuclear factor kappa-B kinase subunit epsilon (Homo sapiens) (UniProt Q14164); assay: Inhibition of human IKBKE at 1 uM using fluorescently labeled peptide substrate measured after 3 hrs by microfluidic mobility shift assay relative to control
How it was run: (§1)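 Single-concentration screen at 1 µM in duplicate, 1% final DMSO. Kinase (typically 1 nM), fluorescently labeled peptide substrate (typically 1 µM), ATP at Km and Mg²⁺ incubated about 3 h at 25 °C, then EDTA-quenched. Substrate and phosphorylated product separated by microfluidic electrophoresis and quantified by fluorescence.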

[2] = Elimination half life in Swiss mouse at 3 mg/kg, po via gavage by LC-MS/MS analysis; assay type: ADME, organism-based; settings: in vivo, read-out: beta t1/2 (converted)
How it was run: (§2)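 Female Swiss mice (n=3/group), fasted overnight, given single oral gavage dose in 0.5% CMC/0.5% Tween 80 (10 mL/kg) at 1, 3 or 10 mg/kg. Serial blood sampling at 0.16–8 h into heparinized tubes. Plasma extracted with acetonitrile containing verapamil internal standard and quantified by LC-MS/MS. Cmax, Tmax, AUC and t1/2 derived from the concentration–time profile.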

[3] = Toxicity in Swiss mouse assessed as morphological changes in uterus at 30 mg/kg, po administered twice daily via gavage for 5 days and measured post last dose; assay type: organism-based; settings: in vivo, 120 h, time 5 day
How it was run: (§3)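 Female Swiss mice (3 treated, 2 controls) were gavaged twice daily for 5 days, with compound in 0.5% CMC and Tween 80. After the last dosing the animals were sacrificed. Liver, kidney, lung, uterus and brain were excised and inspected visually for morphology and color change.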

[4] = AUC in Swiss mouse at 1 mg/kg, po via gavage by LC-MS/MS analysis; assay type: ADME, organism-based; design: dose 1 mg/kg; settings: in vivo; how it was run: as §2
[5] = Metabolic stability in mouse liver microsomes assessed as parent compound remaining at 10 uM remaining after 120 mins in presence of NADPH by HPLC analysis; assay type: ADME, Microsome; settings: read-out: Stabilty
How it was run: (§4)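 Compound at 10 µM was incubated with 0.5 mg/mL liver microsomes and 1 mM NADPH (final). Samples were taken at 0, 15, 30, 60 and 120 min and stopped with acetonitrile, then centrifuged and the supernatant analysed by HPLC. Percent parent remaining was set relative to the 0 min peak area (100%).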

[6] = biological target: RAC-gamma serine/threonine-protein kinase (Homo sapiens) (UniProt Q9Y243); assay: Inhibition of human AKT3 at 1 uM using fluorescently labeled peptide substrate measured after 3 hrs by microfluidic mobility shift assay relative to control; how it was run: as §1
[7] = Metabolic stability in human liver microsomes assessed as parent compound remaining at 10 uM remaining after 120 mins in presence of NADPH by HPLC analysis; assay type: ADME, Microsome; settings: read-out: Stabilty; how it was run: as §4
[8] = biological target: Receptor-type tyrosine-protein kinase FLT3 (Homo sapiens) (UniProt P36888); assay: Inhibition of human FLT3 at 1 uM using fluorescently labeled peptide substrate measured after 3 hrs by microfluidic mobility shift assay relative to control; how it was run: as §1
[9] = biological target: Angiopoietin-1 receptor (Homo sapiens) (UniProt Q02763); assay: Inhibition of human TIE2 at 1 uM using fluorescently labeled peptide substrate measured after 3 hrs by microfluidic mobility shift assay relative to control; how it was run: as §1
A2780 = assay: Antiproliferative activity against human A2780 cells after 48 hrs by MTT assay; assay type: functional, cell-based; settings: A2780, 48 h
How it was run: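 A2780 cells grown in DMEM with 10% FBS, L-glutamine and antibiotics, seeded at 10000 cells/well and allowed to adhere overnight. Treated 48 h across 20 µM–0.001 µM. MTT (5 mg/mL in PBS) added for 4 h, formazan dissolved in DMSO, absorbance read at 550 nm. % inhibition fit to a four-parameter log inhibitor vs response curve.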

[10] = Tmax in Swiss mouse at 3 mg/kg, po via gavage by LC-MS/MS analysis; assay type: ADME, organism-based; settings: in vivo
How it was run: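 Female Swiss mice (n=3/group) were fasted overnight, then gavaged with compound in 0.5% CMC/0.5% Tween 80 at 10 mL/kg. Serial blood samples at 0.16, 0.5, 1, 2, 4, 6 and 8 h were taken into heparinized tubes and spun to plasma. Plasma was extracted with acetonitrile containing verapamil (400 ng/mL) and quantified by LC-MS/MS against plasma calibration curves. Tmax was derived from the concentration–time profile.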

[11] = Toxicity in Swiss mouse assessed as morphological changes in liver at 30 mg/kg, po administered twice daily via gavage for 5 days and measured post last dose; assay type: organism-based; settings: in vivo, 120 h, time 5 day; how it was run: as §3
[12] = Toxicity in Swiss mouse assessed as discoloration of lung at 30 mg/kg, po administered twice daily via gavage for 5 days and measured post last dose; assay type: organism-based; settings: in vivo, 120 h, time 5 day; how it was run: as §3
[13] = Elimination half life in Swiss mouse at 1 mg/kg, po via gavage by LC-MS/MS analysis; assay type: ADME, organism-based; settings: in vivo, read-out: beta t1/2 (converted); how it was run: as §2
[14] = Toxicity in Swiss mouse assessed as loss of appetite at 10 mg/kg, po administered twice daily via gavage for 5 days and measuring daily during compound dosing; assay type: organism-based; settings: in vivo, 120 h, time 5 day
How it was run: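 Female Swiss mice (3 treated, 2 vehicle controls) received oral gavage twice daily for 5 days, with compound formulated in 0.5% CMC and Tween 80. Body weight, body temperature, body coat, feed intake, eyes, feces and general activity were observed daily.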

Sequence of Inhibitor of nuclear factor kappa-B kinase subunit epsilon (Homo sapiens) (Q14164 whole entry): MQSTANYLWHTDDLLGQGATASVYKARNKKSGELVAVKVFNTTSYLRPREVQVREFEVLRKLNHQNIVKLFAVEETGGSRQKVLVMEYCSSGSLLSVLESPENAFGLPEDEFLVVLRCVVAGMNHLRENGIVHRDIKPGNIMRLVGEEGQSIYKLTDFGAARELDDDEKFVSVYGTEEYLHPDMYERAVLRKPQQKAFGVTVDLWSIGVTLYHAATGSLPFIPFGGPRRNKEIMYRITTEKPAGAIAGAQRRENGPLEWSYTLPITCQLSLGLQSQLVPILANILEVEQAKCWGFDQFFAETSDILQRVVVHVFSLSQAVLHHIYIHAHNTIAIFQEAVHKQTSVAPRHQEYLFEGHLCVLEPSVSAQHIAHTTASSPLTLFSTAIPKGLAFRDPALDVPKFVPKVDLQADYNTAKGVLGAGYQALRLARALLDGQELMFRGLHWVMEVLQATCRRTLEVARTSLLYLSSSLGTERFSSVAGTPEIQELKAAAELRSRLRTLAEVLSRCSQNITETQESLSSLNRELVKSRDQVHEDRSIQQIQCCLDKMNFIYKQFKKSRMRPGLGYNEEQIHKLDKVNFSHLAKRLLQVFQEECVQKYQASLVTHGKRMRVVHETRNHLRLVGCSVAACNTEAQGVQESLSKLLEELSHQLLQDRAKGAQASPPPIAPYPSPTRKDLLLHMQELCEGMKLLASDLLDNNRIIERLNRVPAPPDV
Sequence of RAC-gamma serine/threonine-protein kinase (Homo sapiens) (Q9Y243 whole entry): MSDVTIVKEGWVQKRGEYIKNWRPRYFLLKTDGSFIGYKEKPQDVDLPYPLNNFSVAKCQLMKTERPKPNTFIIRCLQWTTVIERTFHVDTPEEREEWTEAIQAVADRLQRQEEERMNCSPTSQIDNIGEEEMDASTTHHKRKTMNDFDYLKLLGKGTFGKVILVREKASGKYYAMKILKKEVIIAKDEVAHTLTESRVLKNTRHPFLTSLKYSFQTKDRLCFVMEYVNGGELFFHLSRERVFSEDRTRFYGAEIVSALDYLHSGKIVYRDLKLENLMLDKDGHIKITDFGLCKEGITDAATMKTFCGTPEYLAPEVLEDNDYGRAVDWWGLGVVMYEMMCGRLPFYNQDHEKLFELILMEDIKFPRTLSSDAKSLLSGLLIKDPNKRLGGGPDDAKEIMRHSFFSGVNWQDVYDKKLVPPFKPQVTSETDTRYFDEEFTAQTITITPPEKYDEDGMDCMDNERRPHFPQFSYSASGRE
Sequence of Receptor-type tyrosine-protein kinase FLT3 (Homo sapiens) (P36888 whole entry): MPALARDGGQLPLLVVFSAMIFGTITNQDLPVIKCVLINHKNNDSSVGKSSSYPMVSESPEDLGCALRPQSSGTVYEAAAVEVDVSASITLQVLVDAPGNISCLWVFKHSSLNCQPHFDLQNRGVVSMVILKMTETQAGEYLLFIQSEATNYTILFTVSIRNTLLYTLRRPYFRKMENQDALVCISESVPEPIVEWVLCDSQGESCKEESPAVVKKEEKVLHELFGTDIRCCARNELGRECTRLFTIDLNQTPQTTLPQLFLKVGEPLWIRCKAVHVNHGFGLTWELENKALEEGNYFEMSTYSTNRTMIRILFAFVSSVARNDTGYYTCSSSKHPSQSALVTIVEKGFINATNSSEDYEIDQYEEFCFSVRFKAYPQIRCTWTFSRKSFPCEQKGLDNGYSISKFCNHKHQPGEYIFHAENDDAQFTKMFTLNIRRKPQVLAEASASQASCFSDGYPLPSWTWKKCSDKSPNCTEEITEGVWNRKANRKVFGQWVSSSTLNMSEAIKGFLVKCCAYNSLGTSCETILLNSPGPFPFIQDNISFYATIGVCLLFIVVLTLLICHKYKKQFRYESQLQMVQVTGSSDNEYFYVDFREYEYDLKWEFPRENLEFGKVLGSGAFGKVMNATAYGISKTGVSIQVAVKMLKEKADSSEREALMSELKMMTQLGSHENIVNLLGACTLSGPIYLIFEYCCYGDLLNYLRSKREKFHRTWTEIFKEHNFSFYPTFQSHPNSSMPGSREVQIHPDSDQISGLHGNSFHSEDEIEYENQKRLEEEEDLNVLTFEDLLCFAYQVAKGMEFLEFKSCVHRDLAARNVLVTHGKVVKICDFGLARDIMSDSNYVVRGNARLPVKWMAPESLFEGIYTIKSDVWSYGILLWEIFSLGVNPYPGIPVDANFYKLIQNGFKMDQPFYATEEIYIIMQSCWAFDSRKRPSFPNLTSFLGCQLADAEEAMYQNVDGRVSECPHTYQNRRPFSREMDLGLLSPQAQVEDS
Sequence of Angiopoietin-1 receptor (Homo sapiens) (Q02763 whole entry): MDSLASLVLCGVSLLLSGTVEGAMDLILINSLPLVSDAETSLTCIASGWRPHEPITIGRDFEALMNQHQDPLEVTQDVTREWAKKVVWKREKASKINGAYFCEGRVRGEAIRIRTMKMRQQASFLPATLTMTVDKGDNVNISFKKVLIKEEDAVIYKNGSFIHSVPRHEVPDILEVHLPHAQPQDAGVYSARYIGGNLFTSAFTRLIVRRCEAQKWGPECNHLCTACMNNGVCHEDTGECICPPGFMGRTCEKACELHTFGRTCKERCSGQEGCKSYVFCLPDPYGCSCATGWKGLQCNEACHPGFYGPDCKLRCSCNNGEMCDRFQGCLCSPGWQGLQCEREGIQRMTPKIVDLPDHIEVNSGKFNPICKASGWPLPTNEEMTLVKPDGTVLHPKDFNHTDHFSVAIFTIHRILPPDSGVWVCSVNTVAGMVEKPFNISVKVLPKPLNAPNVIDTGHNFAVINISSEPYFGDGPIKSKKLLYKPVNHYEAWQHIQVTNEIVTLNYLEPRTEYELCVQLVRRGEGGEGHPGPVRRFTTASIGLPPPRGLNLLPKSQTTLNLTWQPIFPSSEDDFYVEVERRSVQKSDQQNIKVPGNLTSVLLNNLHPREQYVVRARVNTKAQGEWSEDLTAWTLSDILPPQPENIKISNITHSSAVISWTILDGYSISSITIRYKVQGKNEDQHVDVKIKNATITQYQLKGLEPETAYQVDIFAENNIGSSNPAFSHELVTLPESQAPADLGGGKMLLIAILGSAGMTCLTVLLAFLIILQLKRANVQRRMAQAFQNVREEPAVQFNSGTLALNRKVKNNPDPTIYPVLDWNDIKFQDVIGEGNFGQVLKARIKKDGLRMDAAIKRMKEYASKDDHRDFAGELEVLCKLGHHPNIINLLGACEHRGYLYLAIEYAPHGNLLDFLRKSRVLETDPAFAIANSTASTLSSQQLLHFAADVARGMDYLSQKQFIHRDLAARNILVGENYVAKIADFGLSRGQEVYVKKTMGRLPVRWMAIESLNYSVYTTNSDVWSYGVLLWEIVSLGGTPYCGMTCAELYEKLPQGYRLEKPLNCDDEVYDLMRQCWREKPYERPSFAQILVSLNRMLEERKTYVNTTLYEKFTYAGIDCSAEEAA

For `CN(C)C(=O)c1ccc(Oc2nc(-c3cnc(N)s3)nc(N3CCOCC3)n2)cc1`, the EC50 (PC-3) was 480 nM, the inhibition [1] was -1% and the half-life [2] was 2.7 h. For the same compound, the Activity [3] was “Non-Toxic”, the AUC [4] was 26.9 µM·h and the remaining at 2 h, 10 µM [5] was 103%. For the same compound, the inhibition [6] was -1%, the remaining at 2 h, 10 µM [7] was 98% and the inhibition [8] was 9%. The inhibition [9] was 1%, the IC50 (A2780) was 230 nM and the Tmax [10] was 1.5 h. The Activity [11] was “Non-Toxic”, the Activity [12] was “Non-Toxic” and the half-life [13] was 2.66 h. The Activity [14] was “Non-Toxic”.
